ChEMBL document CHEMBL1124808, “The synthesis and antiallergy activity of 1-(aryloxy)-4-(4-arylpiperazinyl)-2-butanol derivatives” (1990)

What was measured:
Format in all cases: functional
Rattus norvegicus [1] = assay: Percent change in volume of foot edema of test compound to that of positive control was determined at a dose of 31.6 mg/kg in rat; -74/-67
Rattus norvegicus [2] = assay: Percent change in volume of foot edema of test compound to that of positive control was determined at a dose of 10 mg/kg in rat; -41/-59
Rattus norvegicus [3] = assay: Percent change in volume of foot edema of test compound to that of positive control was determined at a dose of 10 mg/kg in rat; -25/-44
Rattus norvegicus [4] = assay: Percent change in volume of foot edema of test compound to that of positive control was determined at a dose of 31.6 mg/kg in rat; -49/-44
Rattus norvegicus [5] = assay: Percent change in volume of foot edema of test compound to that of positive control was determined at a dose of 10 mg/kg in rat; -48/-68
Rattus norvegicus [6] = assay: Percent change in volume of foot edema of test compound to that of positive control was determined at a dose of 3.16 mg/kg in rat; -13/-68
Rattus norvegicus [7] = assay: Percent change in volume of foot edema of test compound to that of positive control was determined at a dose of 31.6 mg/kg in rat; -78/-78
Cavia porcellus = organism: Cavia porcellus; assay: Dose that protects 50% of guinea pig from collapse was determined in guinea pig anaphylaxis assay; conditions: read-out: PD50
Summary of the method: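 Guinea pigs dosed by gavage (10 mL/kg) with compound in 0.5% Tween 80/water; reference theophylline 100 mg/kg po. At 1–24 h, exposed in chamber to aerosolized 1% (w/v) egg albumin at 10 L air/min for up to 5 min; protected if no collapse within 5 min. PD50 by Litchfield and Wilcoxon.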

Rattus norvegicus [8] = assay: Percent change in volume of foot edema of test compound to that of positive control was determined at a dose of 31.6 mg/kg in rat; -83/-69
Rattus norvegicus [9] = assay: Percent change in volume of foot edema of test compound to that of positive control was determined at a dose of 10 mg/kg in rat; -53/-76
Rattus norvegicus [10] = assay: Percent change in volume of foot edema of test compound to that of positive control was determined at a dose of 3.16 mg/kg in rat; -50/-84
Rattus norvegicus [11] = assay: Percent change in volume of foot edema of test compound to that of positive control was determined at a dose of 31.6 mg/kg in rat; -17/-70
Rattus norvegicus [12] = assay: Percent change in volume of foot edema of test compound to that of positive control was determined at a dose of 10 mg/kg in rat; -11/-65
Rattus norvegicus [13] = assay: Percent change in volume of foot edema of test compound to that of positive control was determined at a dose of 31.6 mg/kg in rat; -66/-66
Rattus norvegicus [14] = assay: Percent change in volume of foot edema of test compound to that of positive control was determined at a dose of 10 mg/kg in rat; -34/-78
Rattus norvegicus [15] = assay: Percent change in volume of foot edema of test compound to that of positive control was determined at a dose of 31.6 mg/kg in rat; -88/-75
Rattus norvegicus [16] = assay: Percent change in volume of foot edema of test compound to that of positive control was determined at a dose of 10 mg/kg in rat; -70/-88
Rattus norvegicus [17] = assay: Oral Antiallergic activity in the passive foot anaphylaxis (PFA) assay of various amines at the dose of 3.16 mg/kg; -42/-78
Rattus norvegicus [18] = assay: Percent change in volume of foot edema of test compound to that of positive control was determined at a dose of 31.6 mg/kg in rat; -91/-83
Rattus norvegicus [19] = assay: Percent change in volume of foot edema of test compound to that of positive control was determined at a dose of 10 mg/kg in rat; -39/-78
Rattus norvegicus [20] = assay: Percent change in volume of foot edema of test compound to that of positive control was determined at a dose of 31.6 mg/kg in rat; -70/-84
Rattus norvegicus [21] = assay: Percent change in volume of foot edema of test compound to that of positive control was determined at a dose of 10 mg/kg in rat; -43/-81
Rattus norvegicus [22] = assay: Percent change in volume of foot edema of test compound to that of positive control was determined at a dose of 31.6 mg/kg in rat; -73/-65
Rattus norvegicus [23] = assay: Percent change in volume of foot edema of test compound to that of positive control was determined at a dose of 31.6 mg/kg in rat; -40/-81
Rattus norvegicus [24] = assay: Percent change in volume of foot edema of test compound to that of positive control was determined at a dose of 10 mg/kg in rat; -10/-44
Rattus norvegicus [25] = assay: Percent change in volume of foot edema of test compound to that of positive control was determined at a dose of 31.6 mg/kg in rat; -54/-44
Rattus norvegicus [26] = assay: Percent change in volume of foot edema of test compound to that of positive control was determined at a dose of 3.16 mg/kg in rat; +22/-62
Rattus norvegicus [27] = assay: Percent change in volume of foot edema of test compound to that of positive control was determined at a dose of 31.6 mg/kg in rat; […]/-78
Rattus norvegicus [28] = assay: Percent change in volume of foot edema of test compound to that of positive control was determined at a dose of 10 mg/kg in rat; -50/-62
Rattus norvegicus [29] = assay: Percent change in volume of foot edema of test compound to that of positive control was determined at a dose of 3.16 mg/kg in rat; -32/-93
Rattus norvegicus [30] = assay: Percent change in volume of foot edema of test compound to that of positive control was determined at a dose of 31.6 mg/kg in rat; -88/-83
Rattus norvegicus [31] = assay: Percent change in volume of foot edema of test compound to that of positive control was determined at a dose of 10 mg/kg in rat; -72/-83

Cc1cc(OCC(O)CCN2CCN(c3ccc(F)cc3)CC2)ccc1Cl.Cl.Cl (stereo unspecified)
PFA (Rattus norvegicus [1]): -74 | PFA (Rattus norvegicus [2]): -41

Cl.Cl.OC(CCN1CCN(c2ccccc2)CC1)COc1ccc(Cl)c(Cl)c1 (stereo unspecified)
PFA (Rattus norvegicus [3]): -25 | PFA (Rattus norvegicus [4]): -49

Cl.Cl.OC(CCN1CCN(c2ccccn2)CC1)COc1ccc(Cl)cc1 (stereo unspecified)
PFA (Rattus norvegicus [5]): -48 | PFA (Rattus norvegicus [6]): -13 | PFA (Rattus norvegicus [7]): -78 | ED50 (Cavia porcellus): 10.2 mg/kg

OC(CCN1CCN(c2ccccc2)CC1)COc1ccc(Cl)cc1 (stereo unspecified)
PFA (Rattus norvegicus [8]): -83 | PFA (Rattus norvegicus [9]): -53 | PFA (Rattus norvegicus [10]): -50 | ED50 (Cavia porcellus): 6.69 mg/kg

OC(CCOc1ccccc1)CN1CCN(c2ccccc2)CC1 (stereo unspecified)
PFA (Rattus norvegicus [11]): -17

Cc1ccc(OCC(O)CCN2CCN(c3ccccc3)CC2)cc1 (stereo unspecified)
PFA (Rattus norvegicus [12]): -11 | PFA (Rattus norvegicus [13]): -66

OC(CCN1CCN(c2ccccc2)CC1)COc1ccccc1 (stereo unspecified)
PFA (Rattus norvegicus [14]): -34 | PFA (Rattus norvegicus [15]): -88 | ED50 (Cavia porcellus): 40 mg/kg

COc1ccc(N2CCN(CCC(O)COc3ccc(F)cc3)CC2)cc1.Cl (stereo unspecified)
PFA (Rattus norvegicus [16]): -70 | PFA (Rattus norvegicus [17]): -42 | PFA (Rattus norvegicus [18]): -91 | ED50 (Cavia porcellus): > 178 mg/kg

O=C(O)/C=C\C(=O)O.O=C(O)/C=C\C(=O)O.OC(CCN1CCN(c2ccccn2)CC1)COc1ccccc1 (stereo unspecified)
PFA (Rattus norvegicus [19]): -39 | PFA (Rattus norvegicus [20]): -70

OC(CCN1CCN(c2ccccc2)CC1)COc1ccc(F)cc1 (stereo unspecified)
PFA (Rattus norvegicus [21]): -43 | PFA (Rattus norvegicus [22]): -73

c1ccc(OCCN2CCN(c3ccccc3)CC2)cc1
PFA (Rattus norvegicus [23]): -40

COc1ccc(OCC(O)CCN2CCN(c3ccccc3)CC2)cc1 (stereo unspecified)
PFA (Rattus norvegicus [24]): -10 | PFA (Rattus norvegicus [25]): -54

Cc1cc(Cl)ccc1OCC(O)CCN1CCN(c2ccccc2)CC1.Cl.Cl (stereo unspecified)
PFA (Rattus norvegicus [26]): 22 | PFA (Rattus norvegicus [27]): -69 | PFA (Rattus norvegicus [28]): -50

Cl.OC(CCN1CCN(c2ccc(F)cc2)CC1)COc1ccc(F)cc1 (stereo unspecified)
PFA (Rattus norvegicus [29]): -32 | PFA (Rattus norvegicus [30]): -88 | PFA (Rattus norvegicus [31]): -72 | ED50 (Cavia porcellus): 3.06 mg/kg
